The record followed here is ChEMBL document CHEMBL3414436, “Strong antibacterial properties of anion transporters: a result of depolarization and weakening of the bacterial membrane” (J Med Chem, 2015).

SMILES strings stand for the structures. The source made the active and inactive calls. The rule behind the calls is not given here.

One may read the MIC as the lowest concentration found to suppress growth.

A short description of series [1]: Binding affinity to egg yolk phosphotidylcholine liposomes assessed as induction of chloride ion efflux after 250 secs by fluorimetric analysis relative to lipid. The procedure, abridged:
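EYPC LUVs (100 nm extruded) loaded with 2 mM lucigenin, 100 mM NaCl and 10 mM sodium phosphate pH 6.4. Liposomes are suspended in NaNO3 buffer at 37 °C. Transporter in MeOH, at various concentrations, is added at 50 s and Triton X-100 lysis at 300 s. Chloride efflux is read as lucigenin fluorescence (ex 372, em 503 nm). Traces are averaged over triplicates.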

For series [2], the system named is Escherichia coli. The series is described as follows: Antibacterial activity against Escherichia coli SK037 expressing TolC mutant measured for 24 hrs. It is filed as functional. The procedure, abridged: (§1)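 Broth microdilution in LB at 37°C. Overnight precultures regrown to OD600 0.5, then diluted to OD600 0.1. Compound added in DMSO, final DMSO max 2.5% (v/v). Plates stirred; OD600 read at 0, 4, 8 and 24 h. MIC taken as lowest concentration with no detectable growth. Triplicates from independent cultures.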

The next series has as its system Bacillus thuringiensis. The series is described as follows: Antibacterial activity against Bacillus thuringiensis HD73 measured for 24 hrs. The series is classed as functional. The procedure, abridged: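 Broth microdilution in LB. Overnight 37 °C preculture, regrown to OD600 0.5, diluted to OD600 0.1. Wells hold culture plus compound in DMSO (DMSO max 2.5% v/v final). Incubated at 37 °C with stirring, OD600 read at 0, 4, 8 and 24 h. MIC is the lowest concentration with no detectable growth. Triplicates from independent cultures.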

For series [3], the system named is Escherichia coli. The series can be described thus: Antibacterial activity against wild type Escherichia coli DH5alpha measured for 24 hrs. The series is classed as functional, DH5[alpha]. The procedure, abridged:
as §1

Series [4] concerns Escherichia coli. The series can be described thus: Ratio of MIC for wild type Escherichia coli DH5alpha to MIC for Escherichia coli SK037 expressing TolC mutant. The series is classed as functional.
Series [5] in a line: Induction of nitrate anions efflux in chloroform phase at 1 mM by fluorescence-based U-tube method. It is filed as physicochemical. Conditions: 1000 µM. A digest of the protocol: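 U-tube: 10 mL chloroform containing 1 mM ionophore separates 5 mL of 0.1 mM aqueous lucigenin (donor arm) from 5 mL water (receiving arm). Lucigenin fluorescence in the receiving phase is monitored at ex 372 and em 503 nm. Neat chloroform serves as control.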

A short description of series [6]: Hemolytic activity in human RBC at 25 uM after 1 hr relative to control. It is filed as ADME, cell-based, Erythrocyte. Conditions: red blood cells (RBC), read-out: Activity. The procedure, abridged:
(§2)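 Human type O erythrocytes are washed in PBS and used at 2% v/v. Two-fold serial dilutions in DMSO are added, then incubated for 1 or 24 h at 37 °C with gentle shaking. After centrifugation at 2000g, hemoglobin release is read as supernatant A405. It is normalized to PBS (0%) and 0.5% Triton X-100 (100%). Mean of three experiments.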

The nature of series [7]: Hemolytic activity in human RBC at 25 uM after 24 hrs relative to control. It is filed as cell-based, Erythrocyte. The note with it: red blood cells (RBC), read-out: Activity. A digest of the protocol: as §2
For another series, the system named is Lipid bilayer. The series is described as follows: Binding affinity to DPPC liposomes assessed as induction of chloride ion efflux at 35 to 45 degC after 250 secs by fluorimetric analysis. Conditions: Microsome. The procedure, abridged: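 Lucigenin-loaded (2 mM) DPPC LUVs (100 nm extruded) containing 100 mM NaCl and 10 mM sodium phosphate pH 6.4, external dye removed by gel filtration. Vesicles diluted into 2.5 mL stirred phosphate buffer at 35, 40 or 45°C. Transporter in MeOH added at t = 50 s to 10 mol% relative to lipid; Triton X-100 lysis at 300 s. Fluorescence ex 372/em 503 nm. Average of three runs.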

Series [8] relates to Escherichia coli. The series is described as follows: Induction of membrane depolarization in Escherichia coli SK037 expressing TolC mutant at 40 times MIC after 2 hrs by diSC25 dye-based fluorescence assay. The series is classed as functional, organism-based. A digest of the protocol:
(§3)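 E. coli SK037 grown overnight in LB at 37°C, washed in 5 mM HEPES pH 7.3 with 20 mM glucose and diluted to A600 0.15. diSC25 (1 µM final) equilibrated 1 h at 37°C to a stable baseline. Compound in DMSO added to 0.4 mM or 1 mM final. Fluorescence ex 600/em 660 nm followed ~2 h with stirring at 37°C.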

Series [9] deals with Escherichia coli. The series can be described thus: Antibacterial activity against Escherichia coli SK037 expressing TolC mutant assessed as change in cell morphology and membrane damage after 12 to 24 hrs by field emission scanning electron microscopic analysis. The series is classed as functional, organism-based. A digest of the protocol: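 E. coli SK037 grown in LB, washed three times, resuspended in 10 mM PBS pH 7.4 and diluted to A600 1.20 (9 x 10^8 CFU/mL). Cells exposed to 0.04 mM or 0.08 mM compound (added in DMSO) on poly-lysine-coated glass slides at 37°C for 12 h or 24 h. Fixed with 2.5% glutaraldehyde, stained with 1% OsO4, ethanol-dehydrated, critical-point dried, carbon-coated, imaged by field emission SEM.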

In series [10] the test system is Escherichia coli. The series can be described thus: Induction of membrane permeabilization in Escherichia coli SK037 expressing TolC mutant at 40 times MIC after 2 hrs by diSC25 dye-based fluorescence assay. The series is classed as functional, organism-based. A digest of the protocol:
as §3

[11] abbreviates: Escherichia coli, SK037, 24 h, read-out: MIC.
Setting [12] is: Bacillus thuringiensis, HD73, 24 h, read-out: MIC.
The mark [13] stands for this setting: Escherichia coli, DH5[alpha], 24 h, read-out: MIC.

As for `C(#Cc1ccc(Cn2c[n+](Cc3ccc(C#Cc4ccccc4)cc3)c3ccccc32)cc1)c1ccccc1.O=S(=O)([N-]S(=O)(=O)C(F)(F)F)C(F)(F)F` [listing 1 of 2 here], the EC50 in [1] came to 5.8 mol%. Further, the MIC with Escherichia coli [2] (setting [11]) was 25 µM; with Bacillus thuringiensis (setting [12]) it was 10 µM; with Escherichia coli [3] (setting [13]), greater than 100 µM. Also, in the series with Escherichia coli [4], the Ratio is 2.5.

For the molecule `C(#Cc1ccc(C[n+]2cn(-c3cccc(-n4c[n+](Cc5ccc(C#Cc6ccccc6)cc5)c5ccccc54)n3)c3ccccc32)cc1)c1ccccc1.[Br-].[Br-]`, in [1], the EC50 was 24 mol%. For the same molecule, the minimum inhibitory concentration (MIC) was greater than 100 µM in the series with Escherichia coli [2] (setting [11]), 10 µM in the series on Bacillus thuringiensis (setting [12]) and greater than 100 µM in the series on Escherichia coli [3] (setting [13]).

On to `C(#Cc1ccc(C[n+]2cn(-c3cccc(-n4c[n+](Cc5ccc(C#Cc6ccccc6)cc5)c5ccccc54)n3)c3ccccc32)cc1)c1ccccc1.O=S(=O)([O-])C(F)(F)F.O=S(=O)([O-])C(F)(F)F`, for which the EC50 in [1] is given as 12 mol%. In addition, the MIC against Bacillus thuringiensis is 10 µM; with Escherichia coli [3], greater than 100 µM.

Consider `C(#Cc1ccc(C[n+]2cn(Cc3cccc(Cn4c[n+](Cc5ccc(C#Cc6ccccc6)cc5)c5ccccc54)n3)c3ccccc32)cc1)c1ccccc1.O=S(=O)([N-]S(=O)(=O)C(F)(F)F)C(F)(F)F.O=S(=O)([N-]S(=O)(=O)C(F)(F)F)C(F)(F)F` [listing 1 of 2 here], for which the EC50 in series [1] came out at 5.6 mol%. Moreover, the MIC in the series on Escherichia coli [2] (setting [11]) came out at 10 µM; in the series with Bacillus thuringiensis (setting [12]), 10 µM; in the series with Escherichia coli [3] (setting [13]), 50 µM. In addition, the Activity result in series [5] is “Not Active”. Moreover, the Ratio in the series with Escherichia coli [4] was 2.5.

For the molecule `C(#Cc1ccc(C[n+]2cn(Cc3cccc(Cn4c[n+](Cc5ccc(C#Cc6ccccc6)cc5)c5ccccc54)n3)c3ccccc32)cc1)c1ccccc1.O=S(=O)([O-])C(F)(F)F.O=S(=O)([O-])C(F)(F)F`, the EC50 in series [1] worked out at 0.46 mol%. Moreover, the results for the minimum inhibitory concentration (MIC) against Escherichia coli [2], in the series on Bacillus thuringiensis and against Escherichia coli [3] were 10 µM, 2 µM and 25 µM, respectively. Further, the outcome in series [5] was Active. Besides, the hemolysis at 1 h, 25 µM in series [6] is less than 10%. Also, the hemolysis at 24 h, 25 µM in series [7] is 10%. In the series with Escherichia coli [4], the Ratio is 2.5.

On to `C(#Cc1ccc(C[n+]2cn(Cc3cccc(Cn4c[n+](Cc5ccc(C#Cc6ccccc6)cc5)c5ccccc54)n3)c3ccccc32)cc1)c1ccccc1`, for which the outcome with Lipid bilayer, in the series on Escherichia coli [8] and with Escherichia coli [10] was Active. Also, in the series on Escherichia coli [9], the Activity entry was “Dose-dependent effect”.

With `C(#Cc1ccc(Cn2c[n+](Cc3ccc(C#Cc4ccccc4)cc3)c3ccccc32)cc1)c1ccccc1.[Br-]`, the EC50 in [1] is given as 14.8 mol%. Further, the results for the MIC in the series with Escherichia coli [2] (setting [11]), in the series on Bacillus thuringiensis (setting [12]) and in the series with Escherichia coli [3] (setting [13]) were greater than 100 µM, 10 µM and greater than 100 µM, respectively.

For the molecule `C(#Cc1ccc(C[n+]2cn(Cc3cccc(Cn4c[n+](Cc5ccc(C#Cc6ccccc6)cc5)c5ccccc54)n3)c3ccccc32)cc1)c1ccccc1.O=S(=O)([N-]S(=O)(=O)C(F)(F)F)C(F)(F)F.O=S(=O)([N-]S(=O)(=O)C(F)(F)F)C(F)(F)F` [listing 2 of 2 here], the outcome in the series with Lipid bilayer, with Escherichia coli [8] and in the series with Escherichia coli [10] was Active.

As for `C(#Cc1ccc(C[n+]2cn(-c3cccc(-n4c[n+](Cc5ccc(C#Cc6ccccc6)cc5)c5ccccc54)n3)c3ccccc32)cc1)c1ccccc1.O=S(=O)([N-]S(=O)(=O)C(F)(F)F)C(F)(F)F.O=S(=O)([N-]S(=O)(=O)C(F)(F)F)C(F)(F)F`, the EC50 in series [1] came out at 6.9 mol%. The MIC was greater than 100 µM in the series with Escherichia coli [2] (setting [11]), 10 µM in the series with Bacillus thuringiensis (setting [12]) and greater than 100 µM in the series on Escherichia coli [3] (setting [13]).

Take `C(#Cc1ccc(Cn2c[n+](Cc3ccc(C#Cc4ccccc4)cc3)c3ccccc32)cc1)c1ccccc1.O=S(=O)([N-]S(=O)(=O)C(F)(F)F)C(F)(F)F` [listing 2 of 2 here]: the result in the series on Escherichia coli [10] was Active.

With `C(#Cc1ccc(C[n+]2cn(Cc3cccc(Cn4c[n+](Cc5ccc(C#Cc6ccccc6)cc5)c5ccccc54)n3)c3ccccc32)cc1)c1ccccc1.[Br-].[Br-]`, in [1], the EC50 turned out to be 14 mol%. Moreover, the MIC came out at 10 µM in the series on Escherichia coli [2] (setting [11]), 10 µM with Bacillus thuringiensis and 100 µM against Escherichia coli [3]. Further, the Activity entry in series [5] is reported as “Not Active”. In addition, in the series on Escherichia coli [4], the Ratio is 10.
